{"source": "ChEMBL document CHEMBL4261600", "about": "(Eur J Med Chem, 2018)", "key": {"[1]": {"target": "Serine/threonine-protein kinase pim-1 (Homo sapiens) (UniProt P11309)", "experiment": "Binding affinity to wild-type human partial length PIM1 (A15 to K313 residues) expressed in bacterial expression system assessed as remaining unbound target protein level at 1000 nM by Kinomescan method relative to control"}, "[2]": {"target": "Serine/threonine-protein kinase BRSK2 (Homo sapiens) (UniProt Q8IWQ3)", "experiment": "Binding affinity to wild-type human full length BRSK2 (M1 to L674 residues) expressed in bacterial expression system assessed as remaining unbound target protein level at 1000 nM by Kinomescan method relative to control", "how_it_was_run": "(§1)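 Single-point competition binding screen across a panel of 468 kinases and mutants, with the inhibitor at 1 μM. Binding is read out as percent of a DMSO control, and targets below 1 percent control were classed as strong binders.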"}, "[3]": {"target": "Serine/threonine-protein kinase LATS2 (Homo sapiens) (UniProt Q9NRM7)", "experiment": "Binding affinity to wild-type human partial length LATS2 (Q641 to V1088 residues) expressed in mammalian expression system assessed as remaining unbound target protein level at 1000 nM by Kinomescan method relative to control"}, "[4]": {"target": "Cyclin-dependent kinase 7 (Homo sapiens) (UniProt P50613)", "experiment": "Binding affinity to wild-type human full length CDK7 (M1 to L344 residues) expressed in mammalian expression system assessed as remaining unbound target protein level at 1000 nM by Kinomescan method relative to control", "how_it_was_run": "(§2)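 KINOMEscan competitive binding profile at 1 μM inhibitor. Remaining target binding reported as percent of DMSO control.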"}, "[5]": {"target": "Phosphatidylinositol 4,5-bisphosphate 3-kinase catalytic subunit beta isoform (Homo sapiens) (UniProt P42338)", "experiment": "Binding affinity to wild-type human partial length PIK3CB (P118 to S1070 residues) expressed in mammalian expression system assessed as remaining unbound target protein level at 1000 nM by Kinomescan method relative to control"}, "[6]": {"target": "Homeodomain-interacting protein kinase 4 (Homo sapiens) (UniProt Q8NE63)", "experiment": "Binding affinity to wild-type human partial length HIPK4 (M1 to V384 residues) expressed in bacterial expression system assessed as remaining unbound target protein level at 1000 nM by Kinomescan method relative to control", "how_it_was_run": "(§3)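 KINOMEscan binding panel of 468 kinases/mutants. Inhibitor was tested at a single concentration of 1 μM. Binding is reported as percent of control, defined relative to a DMSO control.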"}, "[7]": {"experiment": "Half life in mouse at 3 mg/kg, iv by LC-MS/MS analysis", "assay_type": "ADME, organism-based", "details": "in vivo"}, "[8]": {"tested_on": "Proto-oncogene tyrosine-protein kinase receptor Ret (Homo sapiens), P07949 [V804M]", "experiment": "Binding affinity to human partial length RET V804M mutant (E713 to D1014 residues) expressed in bacterial expression system assessed as remaining unbound target protein level at 1000 nM by Kinomescan method relative to control", "how_it_was_run": "(§4)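 KINOMEscan competition-binding profiling across the panel of 468 kinases and mutants, with inhibitor tested at 1 μM. Binding is expressed as percent of control, with DMSO as the reference control.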"}, "[9]": {"target": "Inhibitor of nuclear factor kappa-B kinase subunit alpha (Homo sapiens) (UniProt O15111)", "experiment": "Binding affinity to wild-type human full length IKK-alpha (M1 to E745 residues) expressed in mammalian expression system assessed as remaining unbound target protein level at 1000 nM by Kinomescan method relative to control", "how_it_was_run": "as §1"}, "[10]": {"target": "Ribosomal protein S6 kinase alpha-2 (Homo sapiens) (UniProt Q15349)", "experiment": "Binding affinity to wild-type human partial length N-terminal RSK3 kinase domain 1 (M1 to Q385 residues) expressed in bacterial expression system assessed as remaining unbound target protein level at 1000 nM by Kinomescan method relative to control"}, "[11]": {"target": "Serine/threonine-protein kinase ULK2 (Homo sapiens) (UniProt Q8IYT8)", "experiment": "Binding affinity to wild-type human partial length ULK2 (M1 to S301 residues) expressed in mammalian expression system assessed as remaining unbound target protein level at 1000 nM by Kinomescan method relative to control"}, "[12]": {"tested_on": "Tyrosine-protein kinase ABL1 (Homo sapiens), P00519 [Q252H]", "experiment": "Binding affinity to human phosphorylated ABL1 Q252H mutant expressed in mammalian expression system assessed as remaining unbound target protein level at 1000 nM by Kinomescan method relative to control", "how_it_was_run": "as §1"}, "[13]": {"target": "Phosphatidylinositol 4-phosphate 5-kinase type-1 alpha (Homo sapiens) (UniProt Q99755)", "experiment": "Binding affinity to wild-type human full length PIP5K1A (M1 to H562 residues) expressed in bacterial expression system assessed as remaining unbound target protein level at 1000 nM by Kinomescan method relative to control", "how_it_was_run": "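Profiled in a KINOMEscan binding panel with the inhibitor at a single concentration of 1 μM. Binding to each kinase was read out as percent of control, relative to a DMSO control. Strong binders were defined as those with a percent control value below 1.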"}, "[14]": {"target": "Serine/threonine-protein kinase Nek6 (Homo sapiens) (UniProt Q9HC98)", "experiment": "Binding affinity to wild-type human full length NEK6 (M8 to T313 residues) expressed in bacterial expression system assessed as remaining unbound target protein level at 1000 nM by Kinomescan method relative to control", "how_it_was_run": "(§5)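 KINOMEscan competition binding profile across a panel of 468 kinases and mutants, with the inhibitor tested at a single concentration of 1 μM. Binding is reported as percent of control, meaning signal relative to a DMSO control.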"}, "[15]": {"target": "Tyrosine-protein kinase CSK (Homo sapiens) (UniProt P41240)", "experiment": "Binding affinity to wild-type human full length CSK (M1 to L450 residues) expressed in bacterial expression system assessed as remaining unbound target protein level at 1000 nM by Kinomescan method relative to control", "how_it_was_run": "as §2"}, "[16]": {"target": "Phosphorylase b kinase gamma catalytic chain, liver/testis isoform (Homo sapiens) (UniProt P15735)", "experiment": "Binding affinity to wild-type human partial length PHKG2 (M1 to W300 residues) expressed in bacterial expression system assessed as remaining unbound target protein level at 1000 nM by Kinomescan method relative to control", "how_it_was_run": "as §3"}, "[17]": {"target": "Casein kinase I isoform alpha (Homo sapiens) (UniProt P48729)", "experiment": "Binding affinity to wild-type human partial length CSNK1A1 (M1 to L450 residues) expressed in mammalian expression system assessed as remaining unbound target protein level at 1000 nM by Kinomescan method relative to control", "how_it_was_run": "as §5"}, "[18]": {"target": "Angiopoietin-1 receptor (Homo sapiens) (UniProt Q02763)", "experiment": "Binding affinity to wild-type human partial length TIE2 (N804 to T1112 residues) expressed in bacterial expression system assessed as remaining unbound target protein level at 1000 nM by Kinomescan method relative to control"}, "[19]": {"target": "Phosphorylase b kinase gamma catalytic chain, skeletal muscle/heart isoform (Homo sapiens) (UniProt Q16816)", "experiment": "Binding affinity to wild-type human full length PHKG1 (M1 to Y387 residues) expressed in bacterial expression system assessed as remaining unbound target protein level at 1000 nM by Kinomescan method relative to control", "how_it_was_run": "as §5"}, "[20]": {"tested_on": "Tyrosine-protein kinase ABL1 (Homo sapiens), P00519 [F317L]", "experiment": "Binding affinity to human non-phosphorylated ABL1 F317L mutant (S229 to K512 residues) expressed in mammalian expression system assessed as remaining unbound target protein level at 1000 nM by Kinomescan method relative to control", "how_it_was_run": "as §4"}}, "data": [{"molecule": "COCCN[C@H]1CC[C@H](Nc2cc(-c3csc(NCC4(C#N)CCOCC4)n3)c(Cl)cn2)CC1", "values": [{"measurement": "Activity", "setting": "[1]", "result": 55, "unit": "%"}, {"measurement": "Activity", "setting": "[2]", "result": 75, "unit": "%"}, {"measurement": "Activity", "setting": "[3]", "result": 84, "unit": "%"}, {"measurement": "Activity", "setting": "[4]", "result": 1.8, "unit": "%"}, {"measurement": "Activity", "setting": "[5]", "result": 100, "unit": "%"}, {"measurement": "Activity", "setting": "[6]", "result": 9.9, "unit": "%"}, {"measurement": "half-life", "setting": "[7]", "result": 1.72, "unit": "h"}, {"measurement": "Activity", "setting": "[8]", "result": 98, "unit": "%"}, {"measurement": "Activity", "setting": "[9]", "result": 89, "unit": "%"}, {"measurement": "Activity", "setting": "[10]", "result": 90, "unit": "%"}, {"measurement": "Activity", "setting": "[11]", "result": 100, "unit": "%"}, {"measurement": "Activity", "setting": "[12]", "result": 90, "unit": "%"}, {"measurement": "Activity", "setting": "[13]", "result": 100, "unit": "%"}, {"measurement": "Activity", "setting": "[14]", "result": 94, "unit": "%"}, {"measurement": "Activity", "setting": "[15]", "result": 95, "unit": "%"}, {"measurement": "Activity", "setting": "[16]", "result": 99, "unit": "%"}, {"measurement": "Activity", "setting": "[17]", "result": 99, "unit": "%"}, {"measurement": "Activity", "setting": "[18]", "result": 89, "unit": "%"}, {"measurement": "Activity", "setting": "[19]", "result": 69, "unit": "%"}, {"measurement": "Activity", "setting": "[20]", "result": 100, "unit": "%"}]}]}
